Results on 30 compounds are retold here after ChEMBL document CHEMBL4808214, “Structure-activity relationship studies in substituted sulfamoyl benzamidothiazoles that prolong NF-κB activation” (Bioorg Med Chem, 2021).

One data set deals with THP-1. The data set is described as follows: Cytotoxicity against human THP-1 cells assessed as cell viability at 5 uM measured after 18 hrs by MTT assay relative to control. It counts as cell-based. The following applies: thp-1, 18 h. A digest of the protocol:
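THP-1 cells were plated at 10^5/well in RPMI with 10% FBS and penicillin/streptomycin, then given compound at 5 μM final (0.5% DMSO) for 18 h. MTT at 0.5 mg/mL was added for 4–6 h, followed by SDS/HCl lysis buffer overnight. Absorbance was read at 570 nm against a 650 nm reference. Viability was normalized to DMSO as 100%.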

Data set [1] has as its target Nuclear factor NF-kappa-B complex (Homo sapiens) (UniProt Q00653+P19838+Q04206). Kind of data set: Activation of NF-kappaB in human THP1-Blue NF-kappaB cells co-expressing NFkappaB-inducible SEAP assessed as increase in SEAP activity at 5 uM measured after 20 hrs by quanti-blue based colorimetric assay relative to control. The format is cell-based. The following applies: filed as activator. Put shortly: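 THP1-Blue NF-κB reporter cells plated at 10^5/well in RPMI with 10% FBS, penicillin/streptomycin and Normocin. Compound added at 5 μM final (0.5% DMSO), then incubated 20 h. Secreted SEAP in the supernatant was read colorimetrically with QuantiBlue at 630 nm. Two-point normalization set vehicle (0.5% DMSO) as 100% and a reference activator as 200%.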

Nuclear factor NF-kappa-B complex (Homo sapiens), sequence (P19838 whole entry, looked up): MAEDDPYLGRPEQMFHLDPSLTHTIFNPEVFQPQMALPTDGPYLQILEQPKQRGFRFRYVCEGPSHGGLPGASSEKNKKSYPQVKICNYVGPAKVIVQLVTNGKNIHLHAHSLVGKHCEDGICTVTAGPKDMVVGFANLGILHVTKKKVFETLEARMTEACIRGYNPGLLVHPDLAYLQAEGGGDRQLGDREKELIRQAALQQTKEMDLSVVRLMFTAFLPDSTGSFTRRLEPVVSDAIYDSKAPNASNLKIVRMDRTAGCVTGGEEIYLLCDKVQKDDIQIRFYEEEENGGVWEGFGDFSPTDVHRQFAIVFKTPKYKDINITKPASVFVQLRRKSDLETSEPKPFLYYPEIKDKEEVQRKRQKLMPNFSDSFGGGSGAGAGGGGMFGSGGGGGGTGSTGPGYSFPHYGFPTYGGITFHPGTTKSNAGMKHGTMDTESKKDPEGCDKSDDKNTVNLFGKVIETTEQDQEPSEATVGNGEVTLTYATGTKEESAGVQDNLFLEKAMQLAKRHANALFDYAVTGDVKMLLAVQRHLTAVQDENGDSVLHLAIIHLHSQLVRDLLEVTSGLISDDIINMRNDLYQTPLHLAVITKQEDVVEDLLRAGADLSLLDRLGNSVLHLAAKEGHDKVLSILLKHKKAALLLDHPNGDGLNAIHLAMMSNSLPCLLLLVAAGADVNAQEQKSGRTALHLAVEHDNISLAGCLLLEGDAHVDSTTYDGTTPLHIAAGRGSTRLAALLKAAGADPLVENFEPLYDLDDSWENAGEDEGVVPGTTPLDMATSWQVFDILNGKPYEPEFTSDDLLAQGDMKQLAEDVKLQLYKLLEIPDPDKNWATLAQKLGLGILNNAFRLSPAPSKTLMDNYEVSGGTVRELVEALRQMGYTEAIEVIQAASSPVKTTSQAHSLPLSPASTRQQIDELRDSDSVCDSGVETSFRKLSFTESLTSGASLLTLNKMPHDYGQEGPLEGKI
Nuclear factor NF-kappa-B complex (Homo sapiens), sequence (Q00653 whole entry, looked up): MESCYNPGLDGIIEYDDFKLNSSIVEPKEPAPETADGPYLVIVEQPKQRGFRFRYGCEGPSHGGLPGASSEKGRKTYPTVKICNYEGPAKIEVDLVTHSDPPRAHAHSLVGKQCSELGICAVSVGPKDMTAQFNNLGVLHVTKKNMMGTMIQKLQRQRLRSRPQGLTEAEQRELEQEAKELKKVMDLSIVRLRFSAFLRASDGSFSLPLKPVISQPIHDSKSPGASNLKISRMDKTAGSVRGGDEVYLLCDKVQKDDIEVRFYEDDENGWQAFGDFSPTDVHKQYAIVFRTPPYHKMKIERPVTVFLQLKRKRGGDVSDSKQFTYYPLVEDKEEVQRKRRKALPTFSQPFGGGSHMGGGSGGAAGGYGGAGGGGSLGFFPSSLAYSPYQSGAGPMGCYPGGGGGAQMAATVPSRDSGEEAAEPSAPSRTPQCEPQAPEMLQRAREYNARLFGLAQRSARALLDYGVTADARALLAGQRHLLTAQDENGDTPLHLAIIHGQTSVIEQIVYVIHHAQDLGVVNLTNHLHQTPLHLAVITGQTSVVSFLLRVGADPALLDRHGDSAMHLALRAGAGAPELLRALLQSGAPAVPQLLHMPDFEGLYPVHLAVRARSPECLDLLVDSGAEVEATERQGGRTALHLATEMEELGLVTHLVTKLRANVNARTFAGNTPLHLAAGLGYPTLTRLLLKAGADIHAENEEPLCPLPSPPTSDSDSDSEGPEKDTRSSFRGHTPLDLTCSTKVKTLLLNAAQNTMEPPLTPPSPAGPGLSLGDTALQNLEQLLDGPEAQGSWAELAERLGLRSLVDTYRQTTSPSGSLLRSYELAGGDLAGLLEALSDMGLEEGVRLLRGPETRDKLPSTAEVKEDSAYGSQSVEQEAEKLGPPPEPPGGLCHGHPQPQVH
Nuclear factor NF-kappa-B complex (Homo sapiens), sequence (Q04206 whole entry, looked up): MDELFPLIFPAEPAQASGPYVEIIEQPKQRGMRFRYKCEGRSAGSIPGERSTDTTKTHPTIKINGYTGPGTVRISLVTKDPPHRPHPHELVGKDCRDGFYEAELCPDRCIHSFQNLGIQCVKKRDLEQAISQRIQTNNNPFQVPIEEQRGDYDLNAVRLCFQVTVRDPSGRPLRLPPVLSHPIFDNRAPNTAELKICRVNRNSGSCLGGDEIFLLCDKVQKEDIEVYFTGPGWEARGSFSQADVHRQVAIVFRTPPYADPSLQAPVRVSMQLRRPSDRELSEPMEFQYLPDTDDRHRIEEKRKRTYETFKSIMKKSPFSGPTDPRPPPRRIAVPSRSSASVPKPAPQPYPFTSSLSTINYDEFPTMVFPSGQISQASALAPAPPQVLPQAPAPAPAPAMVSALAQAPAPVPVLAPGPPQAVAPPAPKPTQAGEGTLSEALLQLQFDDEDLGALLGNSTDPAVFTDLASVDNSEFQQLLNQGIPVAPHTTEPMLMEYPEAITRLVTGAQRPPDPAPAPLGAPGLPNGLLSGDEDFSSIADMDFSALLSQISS

As to `CCc1csc(NC(=O)c2ccc(S(=O)(=O)N3CCCCC3)cc2)n1`, the Activity in the data set on THP-1 is reported as 120%. As for `Cc1cccc(C)c1-c1csc(NC(=O)c2ccc(S(=O)(=O)N3CCCCC3)cc2)n1`, the Activity in the data set on THP-1 was 100%; in data set [1], 185%. With `Cc1ccc(C)c(-c2csc(NS(=O)(=O)c3ccc(C(=O)N4CCCCC4)cc3)n2)c1`, the figures for the Activity (with THP-1; in data set [1]) were 69% and 103%, respectively. As to `C#Cc1ccc(C)c(-c2csc(NC(=O)c3ccc(S(=O)(=O)N4CCCCC4)cc3)n2)c1`, the Activity in the data set with THP-1 was found to be 92%; in data set [1] it was 101%. Regarding `Cc1ccc(C)c(-c2ccc(NC(=O)c3ccc(S(=O)(=O)N4CCCCC4)cc3)nc2)c1`, the Activity in the data set with THP-1 turned out to be 93%. Take `CCC#Cc1sc(NC(=O)c2ccc(S(=O)(=O)N3CCCCC3)cc2)nc1-c1cc(C)ccc1C`: the Activity in the data set with THP-1 stood at 103%; in data set [1], 264%. Turning to `Cc1cccc(-c2csc(NC(=O)c3ccc(S(=O)(=O)N4CCCCC4)cc3)n2)c1`, the Activity in the data set on THP-1 was determined as 98%.

Take `COc1cc(S(=O)(=O)N2CCCCC2)ccc1C(=O)Nc1nc(-c2cc(C)ccc2C)cs1`: the Activity in data set [1] is 99%. Consider `Cc1ccc(C)c(-c2cnc(NC(=O)c3ccc(S(=O)(=O)N4CCCCC4)cc3)s2)c1`, for which the Activity in the data set with THP-1 turned out to be 101%; in data set [1], 99%. Regarding `CCN(c1ccccc1)S(=O)(=O)c1ccc(C(=O)Nc2nc(-c3cc(C)ccc3C)cs2)cc1`, the Activity turned out to be 81% in the data set with THP-1 and 105% in data set [1]. Turning to `Cc1ccc(C)c(-c2csc(NC(=O)c3ccc(S(=O)(=O)C4CCCCC4)cc3)n2)c1`, the Activity in the data set with THP-1 is on record as 82%. As to `Cc1ccc(C)c(-c2csc(NC(=O)c3ccc(S(=O)(=O)N4CCNCC4)cc3)n2)c1`, the Activity was 121% in the data set with THP-1 and 101% in data set [1]. Take `CCCN1CCN(S(=O)(=O)c2ccc(C(=O)Nc3nc(-c4cc(C)ccc4C)cs3)cc2)CC1`: in the data set on THP-1, the Activity was 80%. In the case of `Cc1ccc(C)c(-c2csc(NC(=O)c3ccc(S(=O)(=O)N4CCCCC4)nc3)n2)c1`, in the data set on THP-1, the Activity is listed as 89%. `CCCCN(CCCC)S(=O)(=O)c1ccc(C(=O)Nc2nc(-c3cc(C)ccc3C)cs2)cc1`: in data set [1], the Activity was found to be 102%. On to `Cc1ccc(C)c(-c2nnc(NC(=O)c3ccc(S(=O)(=O)N4CCCCC4)cc3)s2)c1`, for which the Activity in the data set with THP-1 amounted to 90%.

As for `Cc1ccc(C)c(-c2csc(NC(=O)c3ccc(SC4CCCCC4)cc3)n2)c1`, in the data set on THP-1, the Activity came out at 85%. On the same count and under the same terms, for `Cc1ccc(C)c(-c2ccc(NC(=O)c3ccc(S(=O)(=O)N4CCCCC4)cc3)cn2)c1` the value was 93%; for `C#CCN(C(=O)c1ccc(S(=O)(=O)N2CCCCC2)cc1)c1nc(-c2cc(C)ccc2C)cs1`, 102%; for `Cc1csc(NC(=O)c2ccc(S(=O)(=O)N3CCCCC3)cc2)n1`, 108%. As to `Cc1ccc(C)c(-c2nc(NC(=O)c3ccc(S(=O)(=O)N4CCCCC4)cc3)sc2-c2ccco2)c1`, in the data set with THP-1, the Activity came to 106%. On to `Cc1ccc(C)c(-c2csc(NC(=O)c3ccc(S(=O)(=O)NC4CCCCC4)cc3)n2)c1`, for which the Activity in the data set with THP-1 is recorded as 91%. Regarding `CCSc1sc(NC(=O)c2ccc(S(=O)(=O)N3CCCCC3)cc2)nc1-c1cc(C)ccc1C`, the Activity in data set [1] came out at 103%. As to `Cc1ccc(C)c(-c2nc(NC(=O)c3ccc(S(=O)(=O)N4CCCCC4)cc3)sc2-c2ccccc2)c1`, the Activity in data set [1] came out at 99%.

As to `Cc1ccccc1-c1csc(NC(=O)c2ccc(S(=O)(=O)N3CCCCC3)cc2)n1`, the Activity in the data set on THP-1 is 98%. With `Cc1ccc(C)c(-c2csc(NC(=O)c3cccc(C(=O)N4CCCCC4)c3)n2)c1`, the Activity in the data set with THP-1 is recorded as 88%. Consider `CCCc1csc(NC(=O)c2ccc(S(=O)(=O)N3CCCCC3)cc2)n1`, for which, in the data set with THP-1, the Activity is recorded as 115%.

With `Cc1ccc(C)c(-c2cccc(NC(=O)c3ccc(S(=O)(=O)N4CCCCC4)cc3)n2)c1`, the Activity with THP-1 is 94%. On to `Cc1ccc(-c2csc(NC(=O)c3ccc(S(=O)(=O)N4CCCCC4)cc3)n2)cc1C`, for which, in data set [1], the Activity came to 98%. Take `COc1cc(C(=O)Nc2nc(-c3cc(C)ccc3C)cs2)ccc1S(=O)(=O)N1CCCCC1`: the Activity in data set [1] was 99%.
